Reference: the EternaBench riboswitch data

Test system: MS2 coat protein
Assay: apparent Kd, MS2 coat protein; higher = weaker binding; RNA-MaP array; FMN 200 µM where present
In short: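 Green signal was scaled to red-channel RNA signal and control-cluster median Fmax, and the apparent Kd was taken as the median of filtered per-cluster binding-curve fits. The binding series used SNAP-549-labelled MS2 coat protein from 0.7 or 1.5 nM, doubling to 3 µM, on designs transcribed by stalled E. coli RNA polymerase on Illumina sequencing-chip clusters. Each series ran without and then with constant ligand in 100 mM Tris-HCl pH 7.5, 80 mM KCl, 4 mM MgCl2, BSA, DTT, yeast tRNA and Tween-20.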

[1] = designed as: ON switch for flavin mononucleotide, no ligand
[2] = ligand present: flavin mononucleotide, designed as: ON switch for flavin mononucleotide
[3] = designed as: OFF switch for flavin mononucleotide, no ligand
[4] = ligand present: flavin mononucleotide, designed as: OFF switch for flavin mononucleotide

| Sequence | apparent Kd [1] | apparent Kd [2] | apparent Kd [3] | apparent Kd [4] |
| --- | --- | --- | --- | --- |
| AUAUGAAAGAUAGGAUAUACUGAGGUUGAAUGGGUAGAAGGAUCGAUAGGGAAGAAUACAUGAGGAUCACCCAUGUUGUGGAUU | 0.0817 µM | 0.0519 µM | – | – |
| CGAUAAAGGUGAGGAUAUGAGAAUAGAAAGAAAUCAGAAGGCACACAUGAGGAUCACCCAUGUGAGUUCUCGAGAUUACAUGGU | – | – | 0.0155 µM | 0.0179 µM |
| AAUAUGAGCUGGUUUAAAACUCAAACAUGAGGAUCACCCAUGUAGGAUAUCAGCACGAUAAGUGCUGAGAAGGACAUCCAGCUC | – | – | 0.015 µM | 0.0189 µM |
| CGUGAGUCAGGAUAUUAGUAGUGUGUGGAUACAUAUAUUGCUGAGAAGGGACAUGAGGAUCACCCAUGUAUACG | – | – | 0.032 µM | 0.0372 µM |
| AUCAGCUCGUGAGGAUAUACGUCACUGCGUCAGCAGUGUGGUAAGAUCACAUGAGGAUCACCCAUGUAGAAGGCACGAGCUGAU | – | – | 0.0662 µM | 0.837 µM |
| UUGGAGUACGUAGGAUAUGUAGGAUAUUCCUACAUGAGGAUCACCCAUGUUAGCAUGGAAGAAGGACAGAAGGACGUGCUCCAU | 1.12 µM | 0.0151 µM | – | – |
| UGAAAACAUGAGGAUCACCCAUGUAAAAACAUGGGAGGAUAUUGAAAAAAAAAAAAAAAACAAGAAGGCCCAAAAA | 0.386 µM | 0.137 µM | – | – |
| CCUUGACAUGAGGAUCACCCAUGUUAGGAUAUAACAUUAGACACUACAGUAUGUAGUGUUAGAAGGGAUAUGGG | – | – | 0.0228 µM | 0.0285 µM |
| AUUUGAAUCGUAGGAUAUCGCUUAAAUUUAACACGAGAAGGACGAACAUGAGGAUCACCCAUGUAUCAUGGUGUAGAUAAUUUG | – | – | 0.0825 µM | 0.353 µM |
| GCGUAAUAGGUGUAGCUAGUCGUGCAAGAAGGGUGGUGAACAUGAGGAUCACCCAUGUGGUCAAUACAGGAUAUUGCUAUACGC | 0.572 µM | 0.139 µM | – | – |
| CGCUCAAUUACUUAGGAUAGAAUCAGAAGGCGUAACAUGAGGAUCACCCAUGUAUAGACGUGUAACGAGGAUAUGAAUUGAGCG | – | – | 0.00536 µM | 0.00534 µM |
| UAUUAUAUAGAGAAGGACAUGAGGAUCACCCAUGUCGCCGGGCCCGGGAAACCGGGCCCGGCCAUGUAGGAUAUCUAUAUGGUA | – | – | 0.00496 µM | 0.00586 µM |
| UAGGUCGACGUAGGAUAUGUAGGAUAUUCCUACAUGAGGAUCACCCAUGUUGAAAUGGAAGAAGGACAGAAGGACGUUGACCUU | 0.0567 µM | 0.0136 µM | – | – |
| AUAAAACAUGAGGAUCACCCAUGUAGACAUAUGGGAGGAUAUACUAGAUCGAAAGAUCUAGUAGAAGGCCUUUAUG | 0.0442 µM | 0.0208 µM | – | – |
| GUAAUGUGAGGAUAUGGUAAAGAUAAGAUGAUGAAAGAACUCCAGAAGGCACAUGAGGAUCACCCAUGUAGAUG | – | – | 0.0267 µM | 0.107 µM |
| AUAAGCUCGUCAGGAUAUACGUCACUGUUUCGGCAGUGAGGUAUGAUCACAUGAGGAUCACCCAUGUAGAAGGGACGAGCUUAU | – | – | 0.00524 µM | 0.00829 µM |
| ACGACGAAAGUCGAACGAUGUAGCAGAAGGACAUGAGGAUCACCCAUGUCAGCUGUAACAGCCAUGUAGGAUAUGCUACAUCGC | – | – | 0.00438 µM | 0.00545 µM |
| CCAGAUAUGUGAGGAUAUAGAGUGGAAUACACUCUAGAAGGUAUGUGAAAACAUGAGGAUCACCCAUGUCAUUGAUUAUCUGGA | 0.026 µM | 0.0275 µM | – | – |
| CAGCACUGUCGAGAGGAUAUGCGGUGAUGGACAUGAGGAUCACCCAUGUUAGCGACAGCAUCACGGCAGAAGGCUCUACUGCUGC | 0.0132 µM | 0.0123 µM | – | – |
| UGAACUAUGUAGAAGGCCCAUAUUUAUAUUUAGGGAGGAUAUACAUGAGGAUCACCCAUGUAUAGAGCAAGUGGACUUGUCAGU | – | – | 0.00919 µM | 0.0103 µM |
| UUUAAACAUGAGGAUCACCCAUGUCGUUCAAAUCAAGGAUAUCAAGCGUAUGCGCACGCUUGAGAAGGUGAAGCUC | 0.0473 µM | 0.135 µM | – | – |
| UAAUCUCAGAUAGGAUAUAUAGGAUGAUUUAAGACUGAACAUGAGGAUCACCCAUGUGAUUAUCUGUAGAAGGAUCAAUUACCC | 0.392 µM | 0.351 µM | – | – |
| GUGCAUUACGAGAAGGCGUACUGGUGAAUAUAAAACGACAAAGGUACAUGAGGAUCACCCAUGUACGAGGAUAUCGGUUUGGCU | – | – | 0.00974 µM | 0.0298 µM |
| AAGUACCGGUGAGGAUAUUUUUAAUAGAACUUUAUGAUAUACAUGAGGAUCACCCAUGUUACUUUAAAGAAGGCAUCGGAUAAA | – | – | 0.0183 µM | 0.0146 µM |

| Sequence | apparent Kd [1] | apparent Kd [2] | apparent Kd [3] | apparent Kd [4] |
| --- | --- | --- | --- | --- |
| CGCUACUGCCAGAAGGACAUGAGGAUCACCCAUGUAGGAUAUGGGUGACGAGGACCAGUGUAGAGAAACUACGCUACAGUAGCG | 0.0894 µM | 0.0475 µM | – | – |
| CCAUUCAGAGGAUAUGCGCAUAGAUAAGACUUUUUUUCUUAACAUGAGGAUCACCCAUGUAGAAGGCUGUAACC | – | – | 0.0197 µM | 0.0186 µM |
| UAGGUACAUGAGGAUCACCCAUGUGAGGAUAUAGAUGAAGAUUGCGAGAGGGAGAGGACUAGAAGGCACAGUGG | – | – | 0.0333 µM | 0.0368 µM |
| GCAAUAGCAUGAGGAUAUGCUGGAGUUUAGACAGUAGAAGGCAUGUCAUAAGACAUGAGGAUCACCCAUGUAAUUACAAUAGCA | 0.0459 µM | 0.0221 µM | – | – |
| GGUACCAUCACAGGAUAUGCUAUGGUUUCCGUAGCAGAAGGGUGAUAACAUGAGGAUCACCCAUGUGGUACCGGGCGUGAGCCC | 0.741 µM | 0.201 µM | – | – |
| AGUUGGCGAGGAUAUACAUGAGGAUCACCCAUGUGAGAGAAAAAAAGGAGAAAAAAAAGUAGAAGGCGCUGACA | – | – | 0.0375 µM | 0.12 µM |
| CCAUCGAGUGUGAGGAUAUGCUGGUCCUUGGAUCAGCAGAAGGCACAUGAGGAUCACCCAUGUGGAGACGGUGG | – | – | 0.0601 µM | 0.286 µM |
| GCAUCCAAAGUGAGGAUAUACCUCUGGAUACAGAGGUAGAAGGCACAUGAGGAUCACCCAUGUUCCUAGGAUGC | – | – | 0.0153 µM | 0.0742 µM |
| CAGCACUGUCGAGAGGAUAUGCGGUGAUGGACAUGAGGAUCACCCAUGUUAGCGACAGCAUCACGGCAGAAGGCUCUGCUGCUGC | 0.0594 µM | 0.0169 µM | – | – |
| AGAGAAUACUCAGGAUAUCUGAAUAGAAAGAGAAGAGAAGGGAGACAUGAGGAUCACCCAUGUGAAGUCUUGAGACUACAUGGU | – | – | 0.366 µM | 0.426 µM |
| AGUAAGAUGCAGAAGGUGUCAGCGAGAGCUGCGACAUGAGGAUCACCCAUGUGUCGGUGACGACGCAAGGAUAUGCAUCUUACA | 0.138 µM | 0.0566 µM | – | – |
| GUGCCUUGGGAGAAGGCAGUAUGCAAAGCAUUCUGAGGAUAUUCAUACCGGAAACGGACAUGAGGAUCACCCAUGUGGCACAAA | 1.21 µM | 0.0646 µM | – | – |
| GUUUAGUGAGGAUAUGUGGCUUCGAUCGUGAGAUCGAGGCUACAGAAGGCACAUGAGGAUCACCCAUGUUCCUU | – | – | 0.0144 µM | 0.0516 µM |
| AGUCAUACAGGAUAUACAUGAGGAUCACCCAUGUUUAUCCUAAAAUAAAAAACCUCAUGUAGAAGGGUAUGACA | – | – | 0.0194 µM | 0.0135 µM |
| UGAUACAUGAGGAUCUCCCAUGACAUGAGGAUCACCCAUGUGCAGGAUAUACGUGUUAUAAUAUAGUAGAAGGGCAGUCUAUGU | – | – | 0.133 µM | 0.199 µM |
| GUGGGACAUGAGGAUCACCCAUGUGGGAGGGAACGAGGAUAUGUGAGGAGCGAGAAGUGAACAGAAGGCGUGGUUG | 0.0828 µM | 0.0514 µM | – | – |
| UCAUGAAGGGCAGGAUAUGGACAUGAGGAUCACCCAUGUACAUGGGAUUAUAUACUAAAUUAAUACUAGAAGGGUUACAUAAAU | – | – | 0.0479 µM | 0.0231 µM |
| AGUGUGUGGCAGGAUAUUCCGGUCGUGAGUCGGGAAGAAGGGUCUACAUGAGGAUCACCCAUGUGAGCGGUUGA | – | – | 0.317 µM | 0.36 µM |
| UUUAGUUCAGGAUAUGUAGAUUUUAACAUGAGGAUCACCCAUGUAGAUCCUGAUCCUGCUACAGAAGGGAAUAUUU | – | – | 0.0231 µM | 0.0251 µM |
| UCGAAGUCCGCCGGACGGCGAGCGAGAAGGCACAAUGAAACGACUCUACAUGAGGAUCACCCAUGUGAGGAUAUCGCGACCUAG | – | – | 0.00827 µM | 0.0577 µM |
| CGGGCACAUGAGGAUCACCCAUGUCAGGAUAUCGGCCGGCGGCCGCCGGGCCGCCGGCCGAGAAGGGACGCCCG | – | – | 0.0164 µM | 0.0187 µM |
| AAAAAGUGAGGAUAUACAUGAGGAUCACCCAUGUGAAAUCGGAAAAAAAAGGAAAAAAGUAGAAGGCACAAAAA | – | – | 0.0242 µM | 0.0243 µM |
| GGAGAUACAUGAGGAUCACCCAUGUAGGAUAUCGAGUAUAUAUAUGGCGAAAGCCAUAUAUAUAUCGAGAAGGGCGUACACACC | – | – | 0.00884 µM | 0.00775 µM |
| AGGCGUAAGACAGGAUAUAGGCAGCGGGCUGGAAACGAAUACAAAGACAUGAGGAUCACCCAUGUCUAGAAGGGUCGUGGCGGG | – | – | 0.00905 µM | 0.00988 µM |
